DYRK1A inh – Dyrk1A (rat) kinase inhibition. Q63470. actives 0.43% (n = 310,000). ADP-Glo luminescence, NFATc1 peptide. inhibition, % at 12.5 µM; in the data active = inhibition above about 50%;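 note: plate controls were vehicle with enzyme for no effect and no enzyme for full effect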
ARNT-TACC3 inh – ARNT/TACC3 interaction disruption | Q9Y6A5 | AlphaScreen His-ARNT PAS-B/GST-TACC3 binding, luminescence; TACC3 fragment carries E629A point mutation | inhibition, % at 9.99 µM | actives 0.66% (n = 390,000);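 active = mean inhibition of replicates at least 50% and at least half of replicates each reaching 50%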;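 note: 0% = complete ARNT plus TACC3 wells and 100% = ARNT alone without TACC3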
CAL PDZ FP-1 – blocks peptide binding to the human CAL PDZ domain. AID 602252. inhibition, % at 24.9 µM. purified CAL PDZ, TMR-peptide fluorescence polarization, 1 h. actives 0.92% (n = 300,000);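 active = mean inhibition of at least 30% with at least half of replicates also reaching 30%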;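 note: 0% = DMSO neutral control and 100% = excess unlabeled competitor peptide PRC23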
CAL PDZ FP-2 – inhibitors of human CAL PDZ peptide binding | Q9HD26 | purified CAL PDZ, TMR-peptide fluorescence polarization, 1 h | inhibition, % at 20 µM | actives 0.02% (n = 330,000) | AID 504414;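 active = highest replicate inhibition of at least 40%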;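 note: plate controls were DMSO neutral control wells for no effect and unlabeled competitor peptide control wells for full effect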
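material = purified tagged CAL PDZ domain construct (CerCALP) | compound dosing = 20 µM, one dose | times = 1 h at RT | measured by = fluorescence polarization from S- and P-plane intensities, G-factor corrected | read-out = inhibition from polarization loss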
Numbers without * were called inactive; / = no result shown. Compounds with a hit are over-represented: about 1.4% of the library has one in this group of screens.

SMILES	DYRK1A inh	ARNT-TACC3 inh	CAL PDZ FP-1	CAL PDZ FP-2
Cc1ccc(S(=O)(=O)N(C)C[C@H]2OCCCC[C@@H](C)Oc3ccc(NC(=O)CCCN(C)C)cc3C(=O)N([C@@H](C)CO)C[C@H]2C)cc1	/	-2	/	/
Fc1ccc(C(CCNCc2cccs2)c2ccco2)cc1 (configuration not stated)	/	-6	56*	0
O=S(=O)(c1ccccc1)c1nc(-c2ccco2)oc1N1CCCCC1	0	0	42*	-1
O=C(NC1CCC1)[C@H]1N[C@H]2c3ccc(-c4cccc(F)c4)c(=O)n3C[C@H]2[C@@H]1CO	/	-2	/	/
O=C(Nc1ccc(Nc2ccccc2)cc1)c1ccc(Cl)cc1	1	-1	/	0
COc1cccc(C2C(C(=O)c3cc4ccccc4o3)=C(O)C(=O)N2CCN(C)C)c1OC (configuration not stated)	-8	-5	33*	/
Cc1nn(C)c(C)c1NC(=S)Nc1ccc(S(=O)(=O)Nc2ncccn2)cc1	-1	-4	39*	-1
Cc1ccc(CNS(=O)(=O)c2c(C(=O)N3CCCCCC3)c(C)n(C)c2C)cc1	1	2	76*	-1
O=C(COC(=O)c1cccs1)Nc1nnc(-c2ccccc2)o1	-8	61*	10	-2
CCOC(=O)C1Nc2ccc(C(=O)O)cc2C2C=CCC12 (configuration not stated)	11	9	44*	/
C[C@H](CO)N1C[C@H](C)[C@H](CN(C)C(=O)NC2CCCCC2)Oc2ccc(NC(=O)CCCCCC(=O)Nc3ccccc3N)cc2CC1=O	/	-13	/	/
CCN(CC(=O)Nc1c(F)cccc1F)C(=O)CSCC(=O)Nc1ccc(OC)cc1	-1	-4	-2	-1
Cc1ccc(NC(=O)CCCn2c(=O)oc3ccccc32)c(O)c1	2	0	4	-1
CN1C(=O)c2cc(NC(=O)c3ccccc3)ccc2OC[C@@H]2O[C@@H](CC(=O)NCC3CC3)CC[C@H]21	/	-2	/	/
CCN=c1scc(-c2ccccc2)n1/N=C/c1ccccn1	2	61*	-2	0
C[C@@H]1CN([C@H](C)CO)C(=O)c2cc(C#Cc3ccncc3)cnc2O[C@H]1CN(C)CC1CCOCC1	/	0	/	/
COc1ccc(-c2ccc3c(c2)O[C@H](CN(C)C)[C@@H](C)CN([C@@H](C)CO)S3(=O)=O)cc1	/	8	/	/
CC(C)N=c1scc(-c2cccs2)n1/N=C/c1ccc(O)c(O)c1O	2	59*	-4	0
CC1=NN(c2cc(Cl)c(S(=O)(=O)O)cc2Cl)C(=O)C1	0	30*	1	0
Cc1noc(C)c1NC(=O)Nc1ccc2c(c1)C(=O)N([C@H](C)CO)C[C@@H](C)[C@@H](CN(C)C)OCCCC[C@@H](C)O2	/	-1	/	/
COc1ccccc1NC(=O)N1CCCCN2[C@H](CO)[C@H](c3ccc(-c4ccccc4)cc3)[C@H]2C1	/	22	/	/
COc1ccc(S(=O)(=O)Nc2ccc3c(c2)CC(=O)N([C@@H](C)CO)C[C@@H](C)[C@@H](CN(C)Cc2ccc(C(=O)O)cc2)O3)cc1	/	-3	/	/
O=c1cnnc(N/N=C/C2CC=CCC2)[nH]1 (configuration not stated)	1	65*	4	-1
COc1ccc(CN2C[C@H](C)[C@@H](OC)CN(C)C(=O)c3ccc(NC(=O)c4nc5ccccc5s4)cc3OC[C@@H]2C)cc1	/	23	/	/
C[C@@H]1CCCCO[C@H](CN(C)S(=O)(=O)c2ccccc2)[C@H](C)CN([C@@H](C)CO)C(=O)c2cc(NC(=O)Nc3ccc(C(F)(F)F)cc3)ccc2O1	/	-11	/	/
SMILES	DYRK1A inh	ARNT-TACC3 inh	CAL PDZ FP-1	CAL PDZ FP-2
C[C@@H]1CCCCO[C@H](CN(C)C(=O)c2ccncc2)[C@H](C)CN([C@H](C)CO)C(=O)c2cc(NS(C)(=O)=O)ccc2O1	/	-3	/	/
O=C(N/N=C\c1cccc([N+](=O)[O-])c1O)C1COc2ccccc2O1 (configuration not stated)	0	63*	-3	0
Cc1ccsc1C(=O)N/N=C/C=C/c1ccccc1[N+](=O)[O-]	1	4	79*	-1
CC(C)(C)NC(=O)Cn1c(Cl)nc2ccccc21	4	1	69*	1
Cc1coc2c(C)c3oc(=O)c(CC(=O)N[C@@H](CC(C)C)C(=O)O)c(C)c3cc12	1	-7	-4	-1
Cc1ccc(/C=C/C(=O)Nc2nn[nH]n2)o1	-1	61*	-1	-2
O=C(CNC(=O)c1ccccc1)OCC(=O)c1ccccc1Cl	/	-4	49*	0
CCCC(=O)Nc1ccc2c(c1)C(=O)N(C)C[C@H](OC)[C@@H](C)CN(Cc1ccccc1F)[C@@H](C)CO2	/	0	/	/
C[C@@H]1CN([C@H](C)CO)C(=O)c2cc(NC(=O)NC3CCCCC3)ccc2O[C@@H](C)CCCCO[C@H]1CN(C)Cc1ccccc1	/	-7	/	/

Bioassay records (PubChem BioAssay)
